Assay outcomes: PubChem, Broad Institute
This excerpt belongs to a sample that is enriched for hits.
IDH1 R132H inh = inhibitors of IDH1 R132H reductase, primary screen, biochemical, plate reader, single point. 70,000 tested, 0.18% active. diaphorase/resazurin fluorescence, 60 min. inhibition, % at 10 µM. Isocitrate dehydrogenase [NADP] cytoplasmic (Homo sapiens), O75874; in the data active = inhibition above about 34%; inconclusive = no clear call, values can overlap the other calls; inactive = below about 11%;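 note: 0% = DMSO and 100% = no enzyme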
Target sequence (O75874 whole entry R132H): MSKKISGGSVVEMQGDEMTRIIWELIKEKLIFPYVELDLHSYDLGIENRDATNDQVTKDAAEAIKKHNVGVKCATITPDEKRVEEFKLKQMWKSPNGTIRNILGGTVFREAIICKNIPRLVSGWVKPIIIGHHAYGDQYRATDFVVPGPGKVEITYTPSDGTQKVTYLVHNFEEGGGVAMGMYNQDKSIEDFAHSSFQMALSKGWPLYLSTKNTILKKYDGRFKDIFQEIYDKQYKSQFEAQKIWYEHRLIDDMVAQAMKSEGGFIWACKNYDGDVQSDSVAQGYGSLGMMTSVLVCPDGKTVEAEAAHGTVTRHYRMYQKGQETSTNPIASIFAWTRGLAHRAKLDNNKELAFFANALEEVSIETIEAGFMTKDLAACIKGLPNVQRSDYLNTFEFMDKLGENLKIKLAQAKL
T cruzi growth-1 = T. cruzi intracellular proliferation inhibitors, primary screen, cell-based, beta-gal Tulahuen parasites, NIH3T3 host, luminescence | inhibition, % at 8.34 µM | 77,000 tested, 5.9% active | T. cruzi beta-gal in NIH3T3, GalScreen luminescence, 90 h | AID 624255, 2012;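 active = mean inhibition above about 93%, with at least 55% of replicates each passing it, limit read from the data, passing the limit was not always enough; inconclusive = only one of those two conditions holds; inactive = neither condition holds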
GASC1 inh = inhibitors of GASC-1 (KDM4C) histone demethylase, primary screen, biochemical, single concentration HTS; 96,000 tested, 0.15% active; GST-KDM4C 2-372, H3K9me3 peptide, LANCE TR-FRET; inhibition, % at 12.5 µM; Lysine-specific demethylase 4C (Homo sapiens), Q9H3R0;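 active = mean replicate inhibition above about 25%, with at least 55% of replicates also reaching it, limit read from the data, passing the limit was not always enough; inconclusive = only one of those two conditions met; inactive = neither condition met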
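System – N-terminal GST-fused human GASC-1 (KDM4C) fragment, residues 2-372 · Input – enzyme final amount 10 nM · Technique – LANCE TR-FRET, Eu antibody, ULight-streptavidin, EDTA, ex 340 nm, em 618/671 nm · Medium – HEPES buffer, pH 7.5, plus ascorbate · Incubation – enzyme reaction 30 min, then detection 60 min, both room temperature · Reagent – H3K9me3 peptide with Fe(II)/2OG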
T cruzi growth-2 = T. cruzi intracellular proliferation inhibitors, confirmation, cell-based, NIH3T3 host, beta-gal parasite, luminescence, cherry-pick; shares compounds with T cruzi growth-1; T. cruzi beta-gal in NIH3T3, GalScreen luminescence, 90 h; inhibition, % at 8.35 µM; 5,600 tested, 72% active;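 active = mean replicate inhibition above about 95% and at least 55% of replicates individually reaching it, limit read from the data; inconclusive = only one of the two criteria is met; inactive = neither criterion is met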
T cruzi growth-3 = inhibitors of intracellular T. cruzi replication, confirmation, NIH3T3 host cells, beta-gal parasites, cherry-pick, set 2 | shares compounds with T cruzi growth-1 | T. cruzi beta-gal in NIH3T3, GalScreen luminescence, 90 h | inhibition, % at 2.09 µM | 5,600 tested, 21% active;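 active = mean inhibition above about 95%, with at least 55% of replicates also reaching it, limit read from the data; inconclusive = meets just one of the two conditions; inactive = meets neither condition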;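 note: plate controls were neutral control median for no effect and positive control median for full effect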
3T3 cytotox = cytotoxicity in mouse NIH/3T3 fibroblasts, confirmation, cytotoxicity control for T. cruzi proliferation inhibitor project, cell-based, cherry-pick, single point. 5,600 tested, 14% active. cytotoxicity (signal decrease), % at 8.35 µM. NIH/3T3 viability, CellTiter-Glo ATP luminescence, 90 h. shares compounds with T cruzi growth-1. AID 651742, 2012;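 active = mean signal decrease across replicates above about 35% based on untreated-well scatter, with enough replicates individually passing, limit read from the data; inconclusive = no rule stated though some were filed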;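 note: 0% = median of neutral control wells and 100% = median of positive control wells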
NIH3T3 tox 2 = NIH/3T3 fibroblast cytotoxicity, confirmation, cytotoxicity control, cell-based, cherry-pick, single point, set 2 | shares compounds with T cruzi growth-1 | NIH/3T3 viability, CellTiter-Glo ATP luminescence, 90 h | inhibition, % at 24.9 µM | 5,600 tested, 56% active;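 active = mean loss of cell viability signal at or above a set limit, and enough replicates individually reaching it; inconclusive = meets only the mean limit or only the replicate share; inactive = meets neither condition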;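 note: 0% = median of neutral control wells and 100% = median of positive control wells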
Starred values were filed as active, the others as inactive; ? = inconclusive; · = no result shown.

SMILES	IDH1 R132H inh	T cruzi growth-1	GASC1 inh	T cruzi growth-2	T cruzi growth-3	3T3 cytotox	NIH3T3 tox 2
C[C@@H]1CCCCO[C@@H](CN(C)Cc2ccc(C(F)(F)F)cc2)[C@H](C)CN([C@@H](C)CO)C(=O)c2cc(NS(=O)(=O)c3cccs3)ccc2O1	·	112*	0	103*	99*	?	106*
COC(=O)CCCCCCC(=O)N/N=C/c1coc2ccccc2c1=O	0	·	·	·	·	·	·
Cc1ccc(OCC(=O)Nc2ccc(Br)cc2C(=O)O)cc1C	0	·	·	·	·	·	·
C[C@H](CO)N1C[C@H](C)[C@H](CN(C)C(=O)C2CCC2)Oc2cc(-c3ccncc3)ccc2S1(=O)=O	·	85	3	·	·	·	·
Cc1ccc(S(=O)(=O)Nc2ccc3c(c2)C(=O)N([C@@H](C)CO)C[C@@H](C)[C@H](CN(C)C(=O)NC2CCCCC2)OCCCC[C@H](C)O3)cc1	·	114*	-3	92	-32	-20	-16
CCC(=O)N1CCCCN2[C@H](CO)[C@@H](c3ccc(C#Cc4ccccc4)cc3)[C@H]2C1	·	73	-1	·	·	·	·
N#Cc1ccccc1NC(=O)CS(=O)(=O)Cc1ccccc1	0	·	·	·	·	·	·
C[C@@H]1CCCCO[C@@H](CN(C)C(=O)Nc2ccc(F)cc2)[C@@H](C)CN([C@@H](C)CO)C(=O)c2cc(NC(=O)Nc3ccc(C(F)(F)F)cc3)ccc2O1	1	·	0	·	·	·	·
C[C@@H]1CN([C@@H](C)CO)S(=O)(=O)c2ccc(C#CC(C)(C)O)cc2O[C@@H]1CN(C)Cc1ccncc1	7	7	-1	·	·	·	·
CN(C)CC(=O)N1CCCCN2[C@@H](CO)[C@H](c3ccc(/C=C/c4ccccc4)cc3)[C@@H]2C1	·	97*	-1	?	102*	117*	102*
O=C(Nc1ccccc1C(=O)NC1CCCCC1)c1ccc(Cl)c(S(=O)(=O)N2CCOCC2)c1	0	·	·	·	·	·	·
C/C=C/c1ccc([C@H]2[C@H](CO)N3CCCCN(S(=O)(=O)c4ccc(OC)cc4)C[C@@H]23)cc1	·	100*	-1	108*	90	30	102*
CCCC#Cc1ccc([C@H]2[C@@H](CO)N3CCCCN(C(=O)NC4CCCC4)C[C@H]23)cc1	·	?	0	106*	81	44*	103*
C[C@@H]1CN([C@H](C)CO)S(=O)(=O)c2ccc(C3=CCCC3)cc2O[C@H]1CN(C)CC1CCCC1	-1	105*	-2	92	91	59*	105*
O=C(CSc1nc2ccccc2c(=O)n1-c1ccc(Cl)cc1)Nc1ccc(Cl)cc1Cl	0	·	·	·	·	·	·
C[C@@H]1CN([C@H](C)CO)S(=O)(=O)c2ccc(-c3ccccc3)cc2O[C@H]1CN(C)C(=O)C1CCCCC1	5	44	0	·	·	·	·
CO[C@@H]1CN(C)C(=O)c2ccc(NC(=O)Nc3c(C)noc3C)cc2OC[C@H](C)N(C)C[C@H]1C	1	-13	-1	·	·	·	·
Cc1ccccc1-c1ccc([C@@H]2[C@H]3CN(C(=O)Nc4ccc(F)cc4)CCCCN3[C@H]2CO)cc1	·	107*	-1	90	105*	?	106*
O=C(COc1ccc([N+](=O)[O-])cc1)Nc1ccccc1OC(F)F	1	·	·	·	·	·	·
O=S(=O)(c1ccccc1)N1CCCCN2[C@@H](CO)[C@@H](c3ccc(-c4ccccc4F)cc3)[C@@H]2C1	·	80	-1	·	·	·	·
N#Cc1ccccc1CSc1nc2ccc(NC(=O)c3ccc(F)cc3)cc2s1	0	·	·	·	·	·	·
C[C@H]1CCCCO[C@H](CN(C)S(=O)(=O)c2ccccc2)[C@@H](C)CN([C@@H](C)CO)C(=O)c2cc(NS(=O)(=O)c3ccc(Cl)cc3)ccc2O1	·	114*	-4	103*	94	-12	-7
